Assay results published in PMC11638133 (Journal of Veterinary Internal Medicine, 2024).

Columns and labels:
[1] = Plasma pharmacokinetics of active drug metabolites after oral CARDALIS®; type: in vivo, beagle dogs; conditions: linear mixed model, AUC over the first 24 hours, natural logarithmic scale
Outline: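 Healthy purpose-bred beagles, 6 per group, were fed a low-sodium diet for 5 days, then given an oral ACE-inhibitor/mineralocorticoid-antagonist combination for 14 days at 0.25+2 mg/kg q24h, 0.25+2 mg/kg q12h or 0.5+4 mg/kg q12h. Serial Day-13 plasma was stored at −80°C, and three active metabolites were measured by LC-MS/MS. […] Dose–AUC used a linear mixed model (dog random effect, ln scale).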

[2] = system: renin‐angiotensin‐aldosterone system (RAAS); conditions: cited from earlier work
[3] = system: renin‐angiotensin‐aldosterone system (RAAS); conditions: 2 mg/kg PO q24h vs 4 mg/kg PO q24h, monotherapy; cited from earlier work
[4] = highest dose 4 times higher than lowest dose of benazepril

For `O=C(O)CN1C(=O)[C@@H](N[C@@H](CCc2ccccc2)C(=O)O)CCc2ccccc21` [Benazeprilat, benazeprilat], the “increase in AUC for a 1 mg increase in dose” value (“increase in AUC” for short) [1] was 1.99 ng·h/mL.
For `C[C@]12CCC(=O)C=C1C=C[C@@H]1[C@@H]2CC[C@@]2(C)[C@H]1CC[C@@]21CCC(=O)O1` [Canrenone, canrenone], the “increase in AUC” value [1] was 1.54 units.
In the case of `CS[C@@H]1CC2=CC(=O)CC[C@]2(C)[C@H]2CC[C@@]3(C)[C@@H](CC[C@@]34CCC(=O)O4)[C@H]12` [TMS, 7‐alpha‐thiomethylspironolactone], the “increase in AUC” value [1] is reported as 1.50 units.
In the case of `CCOC(=O)[C@H](CCc1ccccc1)N[C@H]1CCc2ccccc2N(CC(=O)O)C1=O` [benazepril], the “difference in mean ACE‐S between the highest and lowest doses” value [2, 4] is given as −59%, the “difference in mean Ang1‐7 between the highest and lowest doses” value [2, 4] is given as “+47%” and the “difference in mean AngII between the highest and lowest doses” value [2, 4] is given as −38%. The “lower values of AngII” value ([2]; highest dose studied (0.5 mg/kg) compared to the lowest dose studied (0.125 mg/kg)) was 38%.
In the case of `CC(=O)S[C@@H]1CC2=CC(=O)CC[C@]2(C)[C@H]2CC[C@@]3(C)[C@@H](CC[C@@]34CCC(=O)O4)[C@H]12` [spironolactone], the “Dose-dependent differences in RAAS metabolites (including aldosterone)” value [3] is listed as “no dose‐dependent differences in RAAS metabolites (including aldosterone)”.
